pIC50: −log10 of the molar value.

As usually defined, the pIC50 is the IC50 on a negative log10 scale, so that one unit is a factor of ten. The low end stands for a large IC50, the high end for a small IC50.

For one data set, the system named is SF-295. As to the kind of experiment: Cytotoxicity against human SF295 cells after 69 hrs by MTT assay. It is filed as functional, cell-based. The conditions noted are these: SF-295, 69 h. In a few lines:
(§1)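 Tumor lines from NCI, kept in RPMI 1640 with 10% FBS, 2 mM glutamine, penicillin/streptomycin, 37 °C, 5% CO2. Seeded at 0.7 × 10^5 cells/well (adherent) or 0.3 × 10^6 cells/well (suspension). Compounds at 0.078-5 µg/mL in DMSO (final below 0.1%), 69 h, then MTT 0.5 mg/mL for 3 h. Formazan dissolved in DMSO, A595. Triplicates; IC50 by nonlinear regression.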
For orientation: Tetrazolium assays rely on reduction of a dye to a coloured formazan, in cell work by metabolically active cells.

Another data set relates to HCT-8. As to the kind of experiment: Cytotoxicity against human HCT8 cells after 69 hrs by MTT assay. Format: functional, cell-based. The conditions noted are these: HCT-8, 69 h. In a few lines:
as §1

A further data set has as its system HL-60. In words: Cytotoxicity against human HL60 cells after 69 hrs by MTT assay. It is filed as functional, cell-based. The conditions noted are these: HL-60, 69 h. In a few lines:
as §1

A further data set relates to PBMC. In words: Cytotoxicity against human PBMC after 72 hrs by alamar blue assay. Format: cell-based. The gist of the method: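 PBMC isolated from heparinized blood of healthy nonsmoking donors by Ficoll-Hypaque gradient. Cells at 3 × 10^5 cells/mL in RPMI 1640 with 20% FBS, 37 °C, 5% CO2, phytohemagglutinin 3% added at the start. Compounds added after 24 h at 0.078-5 µg/mL in DMSO (final below 0.1%), exposure 72 h. Alamar Blue added for the last 24 h; absorbance read at 570 and 595 nm, expressed as % reduced versus control.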
A general note: The colour change of resazurin is a common sign of viable cells or microbes.

Data set [1] is described as follows: Hemolytic activity in mouse erythrocytes at 200 ug/ml after 1 hr by spectrophotometer. Format: ADME, cell-based. The conditions noted are these: erythrocyte. The gist of the method:
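Mouse erythrocytes as a 2% suspension in 0.85% NaCl with 10 mM CaCl2. Compounds tested at 0.78-200 µg/mL; 1% DMSO served as negative control and 0.2% Triton X-100 set 100% hemolysis. After 1 h at room temperature and centrifugation, released hemoglobin in the supernatant measured at 540 nm absorbance.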

The test system of a further data set is MDA-MB-435. In words: Cytotoxicity against human MDA-MB-435 cells after 69 hrs by MTT assay. Particulars: MDA-MB-435, 69 h; call rule not given here. Format: functional, cell-based. The gist of the method: as §1

Regarding `C=C1C(=O)[C@@]23CC[C@H]4[C@@](C)(CCC[C@]4(C)C(=O)O)[C@@H]2CC[C@@H]1C3`, the pIC50 with SF-295 was 5.43; in the data set on HCT-8 it was 5.82; with HL-60, 5.70; in the data set with PBMC it was below 5.00; in the data set with MDA-MB-435, 5.38. Also, the Activity result in data set [1] was “Not Active”.

Consider `C=C1C(=O)O[C@@]23CC[C@H]4[C@@](C)(CCC[C@]4(C)C(=O)O)[C@@H]2CC[C@@H]1C3` (relative stereo), for which the pIC50 with SF-295 was below 5.00; in the data set on HCT-8 it was 5.28; with HL-60 it was 5.09; in the data set with PBMC it was below 5.00; in the data set with MDA-MB-435 it was below 5.00. In addition, in data set [1], the Activity entry was “Not Active”.

Consider `C=C(C(=O)OC)C1C[C@H](OC(C)=O)C2=C(CC[C@@H]3[C@@](C)(C(=O)OC)C(=O)CC[C@@]23C)[C@@H]1OC(C)=O` (relative stereo) [ABIETANE], for which the pIC50 in the data set on SF-295, with HCT-8, in the data set on HL-60, in the data set with PBMC and with MDA-MB-435 was below 5.00 in each case. For the same molecule, in data set [1], the Activity result was “Not Active”.

Take `COc1cccc2c1C(=O)c1c(O)c3c(c(O)c1C2=O)C[C@@](O)(C(=O)CO)C[C@@H]3O[C@H]1C[C@H](N)[C@H](O)[C@H](C)O1` [DOXORUBICIN]: the pIC50 is 6.43 in the data set with SF-295; 7.05 in the data set on HCT-8; 7.30 in the data set on HL-60; 6.30 in the data set on PBMC; 5.78 in the data set with MDA-MB-435.

The record behind these values is ChEMBL document CHEMBL1154309, “Cytotoxic diterpenoids from Croton argyrophylloides” (J Nat Prod, 2009).
